Source: ChEMBL document CHEMBL1139183, “Potent and selective xanthine-based inhibitors of phosphodiesterase 5” (Bioorg Med Chem Lett, 2007)

Experiments:
[1] = molecular target: cGMP-specific 3',5'-cyclic phosphodiesterase (Homo sapiens, UniProt O76074); assay: Inhibition of human platelet PDE5 by [3H]cGMP scintillation proximity assay
[2] = molecular target: Phosphodiesterase 3 (Homo sapiens, UniProt Q14432+Q13370); assay: Inhibition of human platelet PDE3 by [3H]cGMP scintillation proximity assay
[3] = Inhibition of bovine PDE6 by [3H]cGMP scintillation proximity assay; design: species or system Bos taurus
[4] = Inhibition of bovine PDE1 by [3H]cGMP scintillation proximity assay; design: species or system Bos taurus
[5] = Permeability from apical to basolateral side of Caco-2 cell membrane; assay type: ADME, cell-based; conditions: human
[6] = Oral bioavailability in dog at 2.5 mg/kg; assay type: ADME, organism-based, Canis lupus familiaris; conditions: in vivo
How it was run: (§1)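 Dog pharmacokinetics: clearance, half-life and Vss came from IV dosing. Bioavailability came from oral dosing at 2.5 mg/kg. Values are means ± SEM.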

[7] = Volume of distribution at steady state in rat; assay type: ADME, organism-based; conditions: in vivo, read-out: Vdss
How it was run: (§2)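 Rat pharmacokinetics: IV bolus at 0.8 mg/kg gave clearance, half-life and Vss. […] Values are means ± SEM.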

[8] = Intrinsic clearance in rat microsomes; assay type: ADME, Microsome
[9] = Intrinsic clearance in human microsomes; assay type: ADME, Microsome
[10] = Clearance in iv dosed dog; assay type: ADME, organism-based, Canis lupus familiaris; conditions: in vivo; how it was run: as §1
[11] = molecular target: T1, Adenosine receptor A1 (Homo sapiens, UniProt P30542); assay: Inhibition of adenosine A1 receptor
T1 sequence (P30542 whole entry): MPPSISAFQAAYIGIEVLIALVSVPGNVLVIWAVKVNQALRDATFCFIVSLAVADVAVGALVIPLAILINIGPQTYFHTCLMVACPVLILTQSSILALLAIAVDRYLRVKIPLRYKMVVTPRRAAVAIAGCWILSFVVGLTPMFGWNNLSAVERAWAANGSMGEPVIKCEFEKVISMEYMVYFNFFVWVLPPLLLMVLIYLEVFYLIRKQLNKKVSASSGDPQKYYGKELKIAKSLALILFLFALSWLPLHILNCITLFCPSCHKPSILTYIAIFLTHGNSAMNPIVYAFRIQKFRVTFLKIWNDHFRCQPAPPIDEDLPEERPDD
How it was run: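 Binding was profiled in a contract Spectrum Screen panel of 111 receptors. Adenosine A1 activity was reported as Ki.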

[12] = Volume of distribution at steady state in dog; assay type: ADME, organism-based, Canis lupus familiaris; conditions: in vivo, read-out: Vdss; how it was run: as §1
[13] = Half life in rat at 0.8 mg/kg, iv; assay type: ADME, organism-based; design: dose 0.8 mg/kg, route intravenous; conditions: in vivo; how it was run: as §2
[14] = Clearance in rat at 0.8 mg/kg, iv; assay type: ADME, organism-based; design: dose 0.8 mg/kg, route intravenous; conditions: in vivo; how it was run: as §2
[15] = Inhibition of adenosine transporter; design: species or system Homo sapiens
[16] = Intrinsic clearance in dog microsomes; assay type: ADME, Canis lupus familiaris, Liver, Microsome
[17] = Bioavailability in rat at 3.3 mg/kg, intraduodenally; assay type: ADME, organism-based; conditions: in vivo; how it was run: as §2
[18] = Half life in dog at 0.2 mg/kg, iv; assay type: ADME, organism-based, Canis lupus familiaris; design: dose 0.2 mg/kg, route intravenous; conditions: in vivo; how it was run: as §1
[19] = molecular target: 3',5'-cyclic-AMP phosphodiesterase 4D (Homo sapiens, UniProt Q08499); assay: Inhibition of human recombinant PDE4D by […] scintillation proximity assay
[20] = molecular target: cGMP-dependent 3',5'-cyclic phosphodiesterase (Homo sapiens, UniProt O00408); assay: Inhibition of human platelet PDE2 by [3H]cGMP scintillation proximity assay
[21] = molecular target: 3',5'-cyclic-AMP phosphodiesterase 4B (Homo sapiens, UniProt Q07343); assay: Inhibition of human recombinant PDE4B by […] scintillation proximity assay
[22] = molecular target: High affinity 3',5'-cyclic-AMP phosphodiesterase 7A (Homo sapiens, UniProt Q13946); assay: Inhibition of human recombinant PDE7A by […] scintillation proximity assay
High affinity 3',5'-cyclic-AMP phosphodiesterase 7A, sequence (Q13946 whole entry): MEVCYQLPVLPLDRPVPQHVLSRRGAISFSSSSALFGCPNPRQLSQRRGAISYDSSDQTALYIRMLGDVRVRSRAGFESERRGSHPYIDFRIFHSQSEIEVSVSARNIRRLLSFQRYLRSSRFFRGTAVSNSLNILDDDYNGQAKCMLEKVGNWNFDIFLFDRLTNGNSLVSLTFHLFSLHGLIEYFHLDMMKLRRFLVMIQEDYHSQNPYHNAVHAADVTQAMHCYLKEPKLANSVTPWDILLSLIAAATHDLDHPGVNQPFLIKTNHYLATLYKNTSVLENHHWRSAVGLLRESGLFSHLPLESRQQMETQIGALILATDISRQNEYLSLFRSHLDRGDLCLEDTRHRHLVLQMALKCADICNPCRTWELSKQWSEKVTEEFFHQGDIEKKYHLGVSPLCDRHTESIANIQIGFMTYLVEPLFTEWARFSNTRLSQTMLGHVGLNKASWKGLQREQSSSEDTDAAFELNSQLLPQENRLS

3',5'-cyclic-AMP phosphodiesterase 4B, sequence (Q07343 whole entry): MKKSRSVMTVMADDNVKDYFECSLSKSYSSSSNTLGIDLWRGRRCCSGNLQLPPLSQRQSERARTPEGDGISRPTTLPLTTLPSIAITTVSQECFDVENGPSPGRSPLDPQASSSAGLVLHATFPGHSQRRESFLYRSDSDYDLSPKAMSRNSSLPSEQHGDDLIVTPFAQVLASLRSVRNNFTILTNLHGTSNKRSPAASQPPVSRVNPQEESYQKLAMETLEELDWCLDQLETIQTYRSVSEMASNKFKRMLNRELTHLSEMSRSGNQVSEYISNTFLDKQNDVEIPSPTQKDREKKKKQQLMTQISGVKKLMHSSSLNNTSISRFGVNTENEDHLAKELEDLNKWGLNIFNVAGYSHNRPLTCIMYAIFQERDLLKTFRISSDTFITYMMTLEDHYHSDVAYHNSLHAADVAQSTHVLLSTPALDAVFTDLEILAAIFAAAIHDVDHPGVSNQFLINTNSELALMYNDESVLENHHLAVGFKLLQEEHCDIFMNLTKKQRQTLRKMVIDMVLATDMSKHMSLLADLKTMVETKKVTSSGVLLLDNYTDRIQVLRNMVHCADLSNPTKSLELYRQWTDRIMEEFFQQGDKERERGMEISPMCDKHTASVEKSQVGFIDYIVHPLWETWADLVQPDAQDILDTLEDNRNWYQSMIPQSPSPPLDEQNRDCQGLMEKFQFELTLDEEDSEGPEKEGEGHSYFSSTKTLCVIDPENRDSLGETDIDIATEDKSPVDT
3',5'-cyclic-AMP phosphodiesterase 4D, sequence (Q08499 whole entry): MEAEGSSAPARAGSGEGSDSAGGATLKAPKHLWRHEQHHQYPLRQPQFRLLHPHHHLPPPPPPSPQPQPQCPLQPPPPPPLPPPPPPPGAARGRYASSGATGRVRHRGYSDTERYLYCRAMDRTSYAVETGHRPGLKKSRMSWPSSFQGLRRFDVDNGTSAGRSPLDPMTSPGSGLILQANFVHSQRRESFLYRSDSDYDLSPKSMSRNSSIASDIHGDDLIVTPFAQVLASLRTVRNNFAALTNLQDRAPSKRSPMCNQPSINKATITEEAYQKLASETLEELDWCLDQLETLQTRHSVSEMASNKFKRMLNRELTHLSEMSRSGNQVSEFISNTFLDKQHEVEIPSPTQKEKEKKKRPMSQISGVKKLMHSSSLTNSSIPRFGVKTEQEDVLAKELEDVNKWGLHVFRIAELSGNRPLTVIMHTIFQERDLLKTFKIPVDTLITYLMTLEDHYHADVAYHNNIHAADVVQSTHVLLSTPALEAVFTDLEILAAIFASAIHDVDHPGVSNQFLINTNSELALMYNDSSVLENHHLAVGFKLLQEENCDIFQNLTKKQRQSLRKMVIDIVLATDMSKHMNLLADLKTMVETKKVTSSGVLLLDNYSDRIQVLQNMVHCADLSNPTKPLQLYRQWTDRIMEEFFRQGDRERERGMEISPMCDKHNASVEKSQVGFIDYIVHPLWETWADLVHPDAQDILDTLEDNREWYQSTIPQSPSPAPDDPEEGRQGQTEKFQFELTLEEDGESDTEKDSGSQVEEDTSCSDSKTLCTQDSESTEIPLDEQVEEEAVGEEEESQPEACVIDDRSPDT
cGMP-dependent 3',5'-cyclic phosphodiesterase, sequence (O00408 whole entry): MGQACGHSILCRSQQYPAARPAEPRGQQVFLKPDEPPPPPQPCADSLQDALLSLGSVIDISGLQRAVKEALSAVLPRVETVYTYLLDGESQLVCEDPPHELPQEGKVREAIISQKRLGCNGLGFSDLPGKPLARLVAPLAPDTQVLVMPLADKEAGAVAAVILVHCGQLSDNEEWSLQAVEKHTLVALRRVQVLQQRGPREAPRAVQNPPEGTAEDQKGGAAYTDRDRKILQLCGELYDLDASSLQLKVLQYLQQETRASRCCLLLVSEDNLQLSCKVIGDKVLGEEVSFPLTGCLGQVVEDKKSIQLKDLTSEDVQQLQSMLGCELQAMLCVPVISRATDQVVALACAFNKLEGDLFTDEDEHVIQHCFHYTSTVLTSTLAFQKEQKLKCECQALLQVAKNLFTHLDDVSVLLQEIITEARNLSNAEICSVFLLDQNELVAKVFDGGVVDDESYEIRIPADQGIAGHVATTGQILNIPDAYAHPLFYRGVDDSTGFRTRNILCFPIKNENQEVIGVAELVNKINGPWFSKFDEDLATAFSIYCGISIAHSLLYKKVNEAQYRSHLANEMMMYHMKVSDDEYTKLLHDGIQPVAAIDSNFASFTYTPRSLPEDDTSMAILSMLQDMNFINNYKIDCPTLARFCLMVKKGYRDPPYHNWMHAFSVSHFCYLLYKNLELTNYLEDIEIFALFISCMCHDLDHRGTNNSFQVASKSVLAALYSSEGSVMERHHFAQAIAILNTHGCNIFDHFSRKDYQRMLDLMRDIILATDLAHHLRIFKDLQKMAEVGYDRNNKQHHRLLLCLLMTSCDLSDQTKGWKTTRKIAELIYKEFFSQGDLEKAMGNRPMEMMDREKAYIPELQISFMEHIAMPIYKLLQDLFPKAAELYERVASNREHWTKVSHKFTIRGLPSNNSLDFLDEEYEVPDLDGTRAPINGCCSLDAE

SMILES	IC50 [1]	IC50 [2]	IC50 [3]	IC50 [4]	further results
COc1cc2cncc(Cc3nc4c([nH]3)c(=O)n(C)c(=O)n4Cc3ccc(NS(=O)(=O)C(C)C)cc3)c2cc1OC	0.005 µM	3.13 µM	0.399 µM	3.44 µM	–
COc1cc2c(Cc3nc4c([nH]3)c(=O)n(C)c(=O)n4CC(C)C)cnc(C)c2cc1OC	0.002 µM	0.042 µM	0.226 µM	0.072 µM	Papp A→B [5]: 0.9 ×10⁻⁶ cm/s
COc1cc2cncc(Cc3nc4c([nH]3)c(=O)n(C)c(=O)n4CC(C)(C)C)c2cc1OC	0.008 µM	1.06 µM	0.294 µM	2.79 µM	Papp A→B [5]: 23.4 ×10⁻⁶ cm/s
COc1ccc(Cn2c(=O)n(C)c(=O)c3[nH]c(Cc4cncc5cc(OC)c(OC)cc45)nc32)cc1OC	0.033 µM	–	1.82 µM	3.91 µM	–
COc1cc2cnc(C)c(Cc3nc4c([nH]3)c(=O)n(C)c(=O)n4CC(C)C)c2cc1OC	0.026 µM	–	0.525 µM	–	–
CC(C)Cn1c(=O)n(C)c(=O)c2[nH]c(Cc3cncc4ccccc34)nc21	0.034 µM	1.85 µM	0.857 µM	7.29 µM	–
COc1ccc2c(Cc3nc4c([nH]3)c(=O)n(C)c(=O)n4CC(C)C)cncc2c1	0.051 µM	–	0.247 µM	–	–
COc1ccc2cncc(Cc3nc4c([nH]3)c(=O)n(C)c(=O)n4CC(C)C)c2c1 [listing 1 of 2 here]	–	2.22 µM	0.18 µM	2.85 µM	bioavailability [6]: 103%; Vd [7]: 2.9 L/kg; clearance [8]: 162 µL/min/mg; clearance [9]: 4 µL/min/mg; clearance [10]: 28.7 mL/min/kg; Ki [11]: 2.3 µM; Vd [12]: 2.1 L/kg; half-life [13]: 21 min; clearance [14]: 118 mL/min/kg; Papp A→B [5]: 13.8 ×10⁻⁶ cm/s; Ki [15]: 2.8 µM; clearance [16]: 6 µL/min/mg; bioavailability [17]: 1%; half-life [18]: 63.4 min
COc1cc2cncc(Cc3nc4c([nH]3)c(=O)n(C)c(=O)n4CC(C)C)c2cc1OC	0.009 µM	0.299 µM	0.389 µM	0.417 µM	Papp A→B [5]: 31.8 ×10⁻⁶ cm/s
COc1cc2cncc(C(C)c3nc4c([nH]3)c(=O)n(C)c(=O)n4CC(C)C)c2cc1OC (stereo unspecified)	0.094 µM	–	–	–	–
COc1cc2cncc(Cc3nc4c([nH]3)c(=O)n(CC(C)C)c(=O)n4CC(C)C)c2cc1OC	0.462 µM	–	–	–	–
CC(C)Cn1c(=O)n(C)c(=O)c2[nH]c(CC3CC4CCC3C4)nc21 (stereo unspecified)	0.025 µM	–	0.065 µM	–	–
COc1cc2cncc(Cc3nc4c([nH]3)c(=O)n(C)c(=O)n4CC3CCCCC3)c2cc1OC	0.028 µM	–	1.13 µM	–	–
COc1cc2cncc(Cc3nc4c(c(=O)n(C)c(=O)n4CC(C)C)n3C)c2cc1OC	0.553 µM	–	–	–	–
C=C(C)Cn1c(=O)n(C)c(=O)c2[nH]c(Cc3cncc4cc(OC)c(OC)cc34)nc21	0.03 µM	–	0.333 µM	–	–
COc1cc2cncc(Cc3nc4c([nH]3)c(=O)n(C)c(=O)n4Cc3ccc(NC(C)=O)cc3)c2cc1OC	0.042 µM	–	0.471 µM	–	–
CC(C)Cn1c(=O)n(C)c(=O)c2[nH]c(Cc3cncc4cc5c(cc34)OCO5)nc21	10 µM	–	–	–	–
COc1cc2cncc(Cc3nc4c([nH]3)c(=O)n(C)c(=O)n4CC3CC3)c2cc1OC	0.02 µM	1.64 µM	0.823 µM	1.32 µM	–
COc1ccc2cncc(Cc3nc4c([nH]3)c(=O)n(C)c(=O)n4CC(C)C)c2c1 [listing 2 of 2 here]	–	–	–	–	IC50 [19]: > 10 µM; IC50 [20]: 4.6 µM; IC50 [21]: > 10 µM; IC50 [22]: > 10 µM
COc1cc2cncc(Cc3nc4c([nH]3)c(=O)n(C)c(=O)n4CC(C)CO)c2cc1OC (racemic)	0.006 µM	2.71 µM	0.363 µM	0.67 µM	–
